From ChEMBL document CHEMBL4196201, “Discovery of N-(4-{[5-Fluoro-7-(2-methoxyethoxy)quinazolin-4-yl]amino}phenyl)-2-[4-(propan-2-yl)-1 H-1,2,3-triazol-1-yl]acetamide (AZD3229), a Potent Pan-KIT Mutant Inhibitor for the Treatment of Gastrointestinal Stromal Tumors” (J Med Chem, 2018)
The source made the active and inactive calls. No cut-off for these calls is given here.

How the values were obtained:
[1] = target: Voltage-gated inwardly rectifying potassium channel KCNH2 (Homo sapiens, UniProt Q12809); assay: Inhibition of human ERG
Voltage-gated inwardly rectifying potassium channel KCNH2, sequence (Q12809 whole entry, the tested form may be a part): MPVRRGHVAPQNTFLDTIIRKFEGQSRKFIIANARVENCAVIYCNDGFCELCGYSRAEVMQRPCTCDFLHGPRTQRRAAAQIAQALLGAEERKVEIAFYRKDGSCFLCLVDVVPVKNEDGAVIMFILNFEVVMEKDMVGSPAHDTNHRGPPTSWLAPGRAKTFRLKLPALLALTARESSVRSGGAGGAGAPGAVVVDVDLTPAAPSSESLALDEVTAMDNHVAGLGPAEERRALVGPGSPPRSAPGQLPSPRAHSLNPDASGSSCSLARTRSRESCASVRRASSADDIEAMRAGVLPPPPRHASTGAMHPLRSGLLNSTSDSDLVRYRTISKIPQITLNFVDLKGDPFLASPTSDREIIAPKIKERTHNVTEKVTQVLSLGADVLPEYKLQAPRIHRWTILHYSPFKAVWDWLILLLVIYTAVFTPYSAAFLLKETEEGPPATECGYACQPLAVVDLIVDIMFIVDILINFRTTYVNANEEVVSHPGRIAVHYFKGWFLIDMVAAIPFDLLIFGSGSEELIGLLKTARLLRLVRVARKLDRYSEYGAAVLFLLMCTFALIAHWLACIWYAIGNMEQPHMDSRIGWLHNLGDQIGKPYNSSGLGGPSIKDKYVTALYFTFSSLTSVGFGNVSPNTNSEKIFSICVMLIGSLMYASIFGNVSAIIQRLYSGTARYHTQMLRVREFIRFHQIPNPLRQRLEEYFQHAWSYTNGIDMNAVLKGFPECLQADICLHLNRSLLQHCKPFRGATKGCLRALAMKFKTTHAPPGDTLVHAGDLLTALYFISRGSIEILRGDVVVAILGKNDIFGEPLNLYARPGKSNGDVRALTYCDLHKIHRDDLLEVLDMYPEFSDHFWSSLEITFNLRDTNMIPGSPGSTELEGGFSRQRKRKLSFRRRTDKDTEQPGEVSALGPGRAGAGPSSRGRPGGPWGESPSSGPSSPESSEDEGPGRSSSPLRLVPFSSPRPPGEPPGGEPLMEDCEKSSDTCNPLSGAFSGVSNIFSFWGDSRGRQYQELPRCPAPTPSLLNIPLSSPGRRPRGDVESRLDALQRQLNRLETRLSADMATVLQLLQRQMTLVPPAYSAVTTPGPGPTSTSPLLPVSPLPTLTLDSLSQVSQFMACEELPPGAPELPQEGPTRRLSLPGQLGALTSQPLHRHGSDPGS

BaF3 [2] = assay: Antitumor activity against mouse BA/F3 cells expressing Kit exon 11 deletion (557 to 558 residues) and V654 mutant (unknown origin) allografted in CB17 SCID mouse assessed as tumor regression at 20 mg/kg, po bid measured on last day of dosing; format: functional
How it was run: (§1)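 Ba/F3 cells bearing the KIT exon 11 del/D816H or exon 11 del/V654A mutation were grown as allografts in mice. Compounds were given p.o. once (QD) or twice daily (BD), and vehicle was given BD p.o. Tumor growth inhibition and regression (%) were taken on the last day of dosing. p-values were calculated relative to vehicle.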

[3] = Lipophilicity, log D of the compound at pH 7.4; format: physicochemical; details: buffer
[4] = Half life in CD1 mouse at 21 umol/kg, po; format: ADME, organism-based; details: in vivo
How it was run: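 PK was run in CD1 mice with an iv dose of 10 μMol/kg and an oral dose of 21 μMol/kg. Cl, Vdss, t1/2 and F% were derived.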

[5] = Intrinsic clearance in human hepatocytes assessed per million cells; format: ADME, cell-based, Hepatocyte; details: read-out: CLH
[6] = Volume of distribution at steady state in dog […] at 1 umol/kg, iv; format: ADME, organism-based, Canis lupus familiaris; details: in vivo, read-out: Vdss
[7] = test system: Mast/stem cell growth factor receptor Kit (Homo sapiens), P10721 [V560D]
Mast/stem cell growth factor receptor Kit (Homo sapiens), P10721 [V560D], sequence (P10721 whole entry V560D): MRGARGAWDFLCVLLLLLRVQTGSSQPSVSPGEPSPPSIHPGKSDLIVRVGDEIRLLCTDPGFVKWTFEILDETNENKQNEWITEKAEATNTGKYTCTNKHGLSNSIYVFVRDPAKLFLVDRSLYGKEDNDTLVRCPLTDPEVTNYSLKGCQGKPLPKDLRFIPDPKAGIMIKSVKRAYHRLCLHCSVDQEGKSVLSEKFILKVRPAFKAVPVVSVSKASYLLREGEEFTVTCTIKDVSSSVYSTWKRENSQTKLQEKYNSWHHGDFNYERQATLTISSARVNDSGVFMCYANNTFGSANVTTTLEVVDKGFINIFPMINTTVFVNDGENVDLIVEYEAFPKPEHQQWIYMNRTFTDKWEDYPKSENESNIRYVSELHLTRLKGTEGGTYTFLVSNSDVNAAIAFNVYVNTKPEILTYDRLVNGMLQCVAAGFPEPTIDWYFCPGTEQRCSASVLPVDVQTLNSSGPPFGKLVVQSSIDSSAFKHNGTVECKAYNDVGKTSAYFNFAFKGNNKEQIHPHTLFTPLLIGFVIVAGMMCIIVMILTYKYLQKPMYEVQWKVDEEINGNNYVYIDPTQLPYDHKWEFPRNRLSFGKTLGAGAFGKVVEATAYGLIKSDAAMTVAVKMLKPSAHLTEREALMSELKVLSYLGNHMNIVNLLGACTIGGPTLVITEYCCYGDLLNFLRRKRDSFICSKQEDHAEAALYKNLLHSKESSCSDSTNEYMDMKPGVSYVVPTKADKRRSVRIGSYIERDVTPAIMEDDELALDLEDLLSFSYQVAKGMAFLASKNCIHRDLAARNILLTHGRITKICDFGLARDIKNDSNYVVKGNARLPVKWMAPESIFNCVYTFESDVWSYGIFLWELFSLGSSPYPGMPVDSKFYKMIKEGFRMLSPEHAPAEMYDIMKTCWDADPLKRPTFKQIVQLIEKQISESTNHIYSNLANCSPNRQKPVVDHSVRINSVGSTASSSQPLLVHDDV

[8] = test system: Mast/stem cell growth factor receptor Kit (Homo sapiens), P10721 [UNDEFINED MUTATION]
Mast/stem cell growth factor receptor Kit (Homo sapiens), P10721 [UNDEFINED MUTATION], sequence (P10721 whole entry, looked up, change not shown): as the sequence (P10721 whole entry V560D) above, with D560V counted along it

[9] = Oral bioavailability in dog at […]; format: ADME, organism-based, Canis lupus familiaris; details: in vivo
BaF3 [10] = assay: Antitumor activity against mouse BA/F3 cells expressing Kit exon 11 deletion (557 to 558 residues) and D816H mutant (unknown origin) allografted in CB17 SCID mouse assessed as tumor regression at 2 mg/kg, po bid measured on last day of dosing; format: functional; how it was run: as §1
BaF3 [11] = assay: Antitumor activity against mouse BA/F3 cells expressing Kit exon 11 deletion (557 to 558 residues) and V654 mutant (unknown origin) allografted in CB17 SCID mouse assessed as tumor regression at 2 mg/kg, po bid measured on last day of dosing; format: functional; how it was run: as §1
[12] = Volume of distribution at steady state in CD1 mouse at 10 umol/kg, iv; format: ADME, organism-based; details: in vivo, read-out: Vdss
How it was run: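 PK in CD1 mice given an iv dose of 10 μMol/kg, alongside a separate oral dose of 21 μMol/kg. Clearance, Vdss, half-life and oral bioavailability were derived from these profiles.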

[13] = Intrinsic clearance in mouse hepatocytes assessed per million cells; format: ADME, cell-based, Hepatocyte; details: read-out: CLH
Mus musculus = assay: Inhibition of Kit exon 11 deletion (557 to 558 residues) and D816H mutant (unknown origin) transfected in mouse BA/F3 cells allografted in CB17 SCID mouse assessed as reduction in AKT phosphorylation at 20 mg/kg, po administered as single dose measured after 24 hrs; format: functional, organism-based
How it was run: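 A single 20 mg/kg p.o. dose was given to mice carrying exon 11 del/D816H Ba/F3 allografts. Tumor pKIT, pERK and pAKT were measured over a timecourse, with free compound cover tracked in the same study.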

[14] = Protein binding in rat plasma assessed as unbound fraction level; format: ADME, cell-free
[15] = target: Mast/stem cell growth factor receptor Kit (Homo sapiens) (UniProt P10721)
Mast/stem cell growth factor receptor Kit (Homo sapiens), sequence (P10721 whole entry): as the sequence (P10721 whole entry V560D) above, with D560V counted along it

[16] = test system: Mast/stem cell growth factor receptor Kit (Homo sapiens), P10721 [UNDEFINED MUTATION]; remark: listed apart in the source
[17] = Volume of distribution at steady state in Han Wistar rat at 1 umol/kg, iv; format: ADME, organism-based; details: in vivo, read-out: Vdss
How it was run: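 Han Wistar rat PK study using an iv dose of 1 μMol/kg and an oral dose of 2.1 μMol/kg. Clearance, Vdss, t1/2 and F% were derived.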

[18] = Permeability from apical to basolateral side in human Caco2 cells at 10 uM at pH 6.5; format: ADME, cell-based; details: Caco-2, pH 6.5, read-out: permeability
How it was run: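 Caco2 permeability from A to B was measured at pH6.5 using a 10 μM compound solution, reported in units of 1E-6 cm/s.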

[19] = Intrinsic clearance in dog hepatocytes assessed per million cells; format: ADME, cell-based, Canis lupus familiaris, Hepatocyte; details: read-out: CLH
[20] = Intrinsic clearance in rat hepatocytes assessed per million cells; format: ADME, cell-based, Hepatocyte; details: read-out: CLH
[21] = test system: Mast/stem cell growth factor receptor Kit (Homo sapiens), P10721 [V560D,D816H]
Mast/stem cell growth factor receptor Kit (Homo sapiens), P10721 [V560D,D816H], sequence (P10721 whole entry V560D/D816H): as the sequence (P10721 whole entry V560D) above, with D816H counted along it

Question: Which IC50 [1] does the source give for `COCCOc1cc(F)c2c(Nc3ccc(NC(=O)Cn4cc(C(C)C)nn4)cc3)ncnc2c1` here?
Answer: > 33300 nM

Question: And the Activity (BaF3 [2])?
Answer: 85%

Question: And the logD [3]?
Answer: 3

Question: And the half-life [4]?
Answer: 2 h

Question: What about the hepatocyte CLint [5] of the same compound?
Answer: < 1 µL/min/1e6 cells

Question: And the Vd [6]?
Answer: 0.3 L/kg

Question: And the GI50 [7]?
Answer: 1 nM

Question: And the GI50 [8]?
Answer: 4 nM

Question: What about the bioavailability [9] of the same compound?
Answer: 69%

Question: What about the Activity (BaF3 [10]) of the same compound?
Answer: 0%

Question: And the Activity (BaF3 [11])?
Answer: 44%

Question: And the Vd [12]?
Answer: 0.7 L/kg

Question: And the hepatocyte CLint [13]?
Answer: 5 µL/min/1e6 cells

Question: And the inhibition (Mus musculus)?
Answer: Active

Question: What about the fraction unbound [14] of the same compound?
Answer: 0.022

Question: What about the GI50 [15] of the same compound?
Answer: 1 nM

Question: And the GI50 [16]?
Answer: 14 nM

Question: And the Vd [17]?
Answer: 0.6 L/kg

Question: And the Papp A→B at 10 µM [18]?
Answer: 62.3 ×10⁻⁶ cm/s

Question: And the hepatocyte CLint [19]?
Answer: < 1 µL/min/1e6 cells

Question: And the hepatocyte CLint [20]?
Answer: 17 µL/min/1e6 cells

Question: And the GI50 [21]?
Answer: 18 nM
